Source: ChEMBL document CHEMBL1132170, “Structural and conformational requirements for high-affinity binding to the SH2 domain of Grb2(1)” (J Med Chem, 1999)
pIC50: −log10 of the molar value. Square brackets hold non-standard residues; d marks the D form. Peptide text beside a SMILES is read from it. * marks the point of attachment. pY = N[C@@H](Cc1ccc(OP(=O)(O)O)cc1)C(=O)O; Propionyl = CCC(=O)*; NHBu = CCCCN*

Legend:
[1] = molecular target: Proto-oncogene tyrosine-protein kinase Src (Homo sapiens, UniProt P12931); experiment: Inhibitory activity against binding of Src protein tyrosine kinase SH2 domain to biotinylated EPQY*EEIPI Peptide by ELISA.
Sequence of Proto-oncogene tyrosine-protein kinase Src (P12931 2-536 limits assumed): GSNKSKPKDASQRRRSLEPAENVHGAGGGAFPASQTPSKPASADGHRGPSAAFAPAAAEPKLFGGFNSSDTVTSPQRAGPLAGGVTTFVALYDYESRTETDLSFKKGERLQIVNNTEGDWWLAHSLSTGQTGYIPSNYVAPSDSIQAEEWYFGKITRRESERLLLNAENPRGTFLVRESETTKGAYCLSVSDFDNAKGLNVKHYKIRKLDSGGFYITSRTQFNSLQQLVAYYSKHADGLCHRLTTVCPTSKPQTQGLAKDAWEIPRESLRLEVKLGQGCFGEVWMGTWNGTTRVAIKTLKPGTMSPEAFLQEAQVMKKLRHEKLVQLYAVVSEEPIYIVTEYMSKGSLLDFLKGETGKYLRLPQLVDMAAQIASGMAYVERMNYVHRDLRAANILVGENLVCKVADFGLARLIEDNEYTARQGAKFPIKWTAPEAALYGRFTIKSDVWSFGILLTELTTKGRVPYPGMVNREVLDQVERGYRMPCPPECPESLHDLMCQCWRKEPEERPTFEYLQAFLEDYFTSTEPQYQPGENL
How it was run: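 It competes with test compounds against biotinylated EPQY*EEIPI (6.0 nM) on streptavidin-coated plates for 1 h at rt. Detection is anti-GST, then AP-conjugated secondary with pNPP at 405 nm. IC50 comes from nonlinear regression, adjusted to the on-plate control peptide.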

[2] = molecular target: Growth factor receptor-bound protein 2 (Homo sapiens, UniProt P62993); experiment: Inhibitory activity against binding of Growth factor receptor bound protein 2 to biotinylated KPFY*VNVEF Peptide by ELISA.
How it was run: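 It is competed with test compounds against biotinylated KPFY*VNVEF (4.0 nM) captured on streptavidin plates for 1 h at rt. Bound GST is detected by rabbit anti-GST, then AP anti-rabbit with pNPP, read at 405 nm. IC50 comes from nonlinear regression, normalized to the on-plate control peptide.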

SMILES | pIC50 [1] | pIC50 [2]
CC(C)[C@H]1NC(=O)[C@H](Cc2ccc(OP(=O)(O)O)cc2)NC(=O)OCCCCCNC(=O)[C@@H]2CCCN2C(=O)[C@@H](C(C)C)NC(=O)[C@H](CC(N)=O)NC1=O |  | 6.15
CC(C)[C@@H]1NC(=O)[C@H](Cc2ccc(OP(=O)(O)O)cc2)NC(=O)CNC(=O)[C@@H]2CCCN2C(=O)[C@H](C(C)C)NC(=O)[C@H](CC(N)=O)NC1=O | < 4.00 | 
CC(=O)N[C@@H]1CCCCNC(=O)[C@H]2CCCN2C(=O)[C@H](C(C)C)NC(=O)[C@@H](CC(N)=O)NC(=O)[C@H](C(C)C)NC(=O)[C@@H](Cc2ccc(OP(=O)(O)O)cc2)NC1=O | 4.14 | 6.74
CCCCNC(=O)[C@@H]1CCCN1C(=O)[C@@H](NC(=O)[C@H](CC(N)=O)NC(=O)[C@@H](NC(=O)[C@H](Cc1ccc(OP(=O)(O)O)cc1)NC(=O)CC)C(C)C)C(C)C (Propionyl-[pY]VNVP-NHBu) | < 4.00 | 5.79
CC(C)[C@H](NC(=O)[C@H](CC(N)=O)NC(=O)[C@@H](NC(=O)[C@H](Cc1ccc(OP(=O)(O)O)cc1)NC(=O)[C@H](Cc1ccccc1)NC(=O)[C@@H]1CCCN1C(=O)[C@@H](N)CCCCN)C(C)C)C(=O)N[C@@H](CCC(=O)O)C(=O)N[C@@H](Cc1ccccc1)C(=O)O (H-KPF[pY]VNVEF-OH) |  | 6.15
CC(=O)N[C@H]1CCCCNC(=O)[C@H]2CCCN2C(=O)[C@H](C(C)C)NC(=O)[C@@H](CC(N)=O)NC(=O)[C@H](CC2CCCCC2)NC(=O)[C@@H](Cc2ccc(OP(=O)(O)O)cc2)NC1=O | < 3.82 | 5.79
CC(=O)N[C@H]1CSSC[C@@H](C(=O)O)NC(=O)[C@H]2CCCN2C(=O)[C@H](C(C)C)NC(=O)[C@@H](CC(N)=O)NC(=O)[C@H](C(C)C)NC(=O)[C@@H](Cc2ccc(OP(=O)(O)O)cc2)NC1=O | 4.42 | 

The remaining lines, values ahead:

pIC50 [1] | pIC50 [2] | SMILES
< 4.00 |  | CC(C)[C@@H]1NC(=O)[C@H](Cc2ccc(OP(=O)(O)O)cc2)NC(=O)CCCCCCNC(=O)[C@@H]2CCCN2C(=O)[C@H](C(C)C)NC(=O)[C@H](CC(N)=O)NC1=O
 | 6.22 | CC(C)[C@H]1NC(=O)[C@H](Cc2ccc(OP(=O)(O)O)cc2)NC(=O)CCCCCCNC(=O)[C@@H]2CCCN2C(=O)[C@@H](C(C)C)NC(=O)[C@H](CC(N)=O)NC1=O
< 4.00 |  | CC(C)[C@@H]1NC(=O)[C@H](Cc2ccc(OP(=O)(O)O)cc2)NC(=O)OCCCCCNC(=O)[C@@H]2CCCN2C(=O)[C@H](C(C)C)NC(=O)[C@H](CC(N)=O)NC1=O
 | 6.28 | CC(C)[C@H]1NC(=O)[C@H](Cc2ccc(OP(=O)(O)O)cc2)NC(=O)CNC(=O)[C@@H]2CCCN2C(=O)[C@@H](C(C)C)NC(=O)[C@H](CC(N)=O)NC1=O
< 3.82 | 6.96 | CC(=O)N[C@H]1CCCCNC(=O)[C@H]2CCCN2C(=O)[C@H](CC2CCCCC2)NC(=O)[C@@H](CC(N)=O)NC(=O)[C@H](C(C)C)NC(=O)[C@@H](Cc2ccc(OP(=O)(O)O)cc2)NC1=O
< 4.00 | 4.97 | CC(C)[C@H]1NC(=O)[C@H](Cc2ccc(OP(=O)(O)O)cc2)NC(=O)CNC(=O)[C@H]2CCCN2C(=O)[C@@H](C(C)C)NC(=O)[C@H](CC(N)=O)NC1=O
< 3.82 | 7.15 | CC(=O)N[C@H]1CCCCNC(=O)[C@H]2CCCN2C(=O)[C@H](C(C)C)NC(=O)[C@@H](CC(N)=O)NC(=O)[C@H](C(C)C)NC(=O)[C@@H](Cc2ccc(OP(=O)(O)O)cc2)NC1=O
< 3.82 | 5.87 | CC(=O)N[C@H]1CCCCNC(=O)[C@H]2CCCN2C(=O)[C@H](C(C)C)NC(=O)[C@@H](CC(N)=O)NC(=O)[C@H](CC(C)C)NC(=O)[C@@H](Cc2ccc(OP(=O)(O)O)cc2)NC1=O
